# Vif imaging = HIV Vif self-association inhibitors, primary screen, imaging, HEK293T, single point; HEK293T cells, Vif self-association by quenched fluorescence, 24 h; inhibition, % at 7.49 µM; actives 0.35% (n = 340,000); AID 602346, 2012; in the data active = inhibition above about 50%, passing the limit was not always enough; inconclusive = no clear call, values can overlap the other calls; inactive = below about 31%
# SR-BI DiI-HDL act = activators of SR-BI mediated DiI-HDL uptake, primary screen, ldlA[mSR-BI] CHO cells, DiI fluorescence | 3 h; 100 = double the neutral-control signal | activation, % at 12.5 µM | actives 0.096% (n = 320,000) | AID 504775, 2011;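 active = mean replicate activation of at least 60% and every replicate at or above 60%; inconclusive = mean or all-replicate condition met, but not both; inactive = mean below 60% and not all replicates reaching 60%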;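 also: 0% = median plate neutral-control signal and 100% = twice that signal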
#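 Material: SR-BI-overexpressing, LDLR-lacking CHO cells; schedule: compound exposure 3 h, 37 °C; reagent: DiI-labelled HDL at 10 µg/mL final; technique: bottom-read fluorescence, 550/595 nm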
# SR-BI HDL uptake = inhibitors of SR-BI mediated HDL lipid uptake, primary screen, ldlA[mSR-BI] cells, fluorescence, single point; Scavenger receptor class B member 1 (Mus musculus), Q61009; ldlA[mSR-BI] CHO cells, DiI-HDL uptake fluorescence, 3 h; inhibition, % at 12.5 µM; actives 0.96% (n = 320,000);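 active = mean replicate inhibition of at least 70% and a set share of replicates each scoring 70 or more; inconclusive = meets just one of the two criteria; inactive = fails both criteria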;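 also: 0% = median of neutral control wells and 100% = median of positive control wells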
# Target sequence (Q61009 whole entry, looked up): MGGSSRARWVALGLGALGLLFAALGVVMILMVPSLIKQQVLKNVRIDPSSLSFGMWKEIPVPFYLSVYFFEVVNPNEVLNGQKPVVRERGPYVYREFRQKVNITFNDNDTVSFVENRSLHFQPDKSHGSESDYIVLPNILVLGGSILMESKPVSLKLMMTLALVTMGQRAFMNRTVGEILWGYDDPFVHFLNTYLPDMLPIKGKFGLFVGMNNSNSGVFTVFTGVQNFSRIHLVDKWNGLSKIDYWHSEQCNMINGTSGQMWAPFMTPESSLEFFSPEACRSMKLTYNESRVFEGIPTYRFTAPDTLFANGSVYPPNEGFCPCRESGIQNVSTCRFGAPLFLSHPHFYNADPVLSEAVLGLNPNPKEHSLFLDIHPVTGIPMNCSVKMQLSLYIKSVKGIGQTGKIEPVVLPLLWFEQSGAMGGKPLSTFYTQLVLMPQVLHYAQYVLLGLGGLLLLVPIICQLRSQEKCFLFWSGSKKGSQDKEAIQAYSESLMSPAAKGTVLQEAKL
# TAG inh = inhibitors of triacylglycerol accumulation, primary screen, cell-based, uHTS, fluorescence, H9c2 | H9c2 cells, Nile Red lipid (TAG) fluorescence; cells loaded with 200 µM oleic acid | inhibition, % at 12.5 µM | actives 0.66% (n = 230,000) | AID 651582, 2012;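 active = pattern-corrected inhibition of lipid staining of at least 50% with the nuclear-stain viability signal not falling by more than 50%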;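 also: 0% = DMSO wells and 100% = triacsin C control wells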
# SMARCA2 activ = SMARCA2 (BRM) function activators, primary screen, cell-based, luminescence, high throughput | MG213 cells, MMTV-luciferase reporter, dexamethasone, overnight | activation, % at 9.1 µM | actives 1% (n = 370,000) | AID 652017, 2013; in the data active = activation above about 7.8%;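 also: 0% = vehicle wells and 100% = reference activator wells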
# SMARCA2 conf = SMARCA2 (BRM) function activators, confirmation, cell-based, luminescence, triplicate. activation, % at 9.1 µM. actives 30% (n = 3,500). MG213 cells, MMTV-luciferase with dexamethasone, overnight; MG213 cells expressing E1A, Rb sequestered; DMSO wells 0%, reference activator 100%. shares compounds with SMARCA2 activ. AID 652260, 2013;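 active = activation above its plate's cutoff, the mean activation of tested wells plus 3 SD, cut at about 7.9% in these data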
# GAL4-VP16 Luc = GAL4-VP16 luciferase reporter activation, counter-screen for SMARCA2 (BRM) activator project, cell-based, pG5luc, luminescence, high throughput; shares compounds with SMARCA2 activ; HEK293 GAL4-VP16 pG5luc reporter; scaled: DMSO wells 0%, SAHA wells 100%; activation, % at 9.1 µM; actives 41% (n = 3,500); AID 686939, 2013;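 active = activation above the solvent-only control well mean plus 3 SD, averaged across control plates, cut at about 5.2% in these data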
# Active calls of the source: *; ? = inconclusive; nt = not tested or not shown. Rows were chosen to be rich in hits. Some 2.5% of all compounds tested hit in one or more screens of this group.
SMILES,Vif imaging,SR-BI DiI-HDL act,SR-BI HDL uptake,TAG inh,SMARCA2 activ,SMARCA2 conf,GAL4-VP16 Luc
Cc1ccc(-c2nc(-c3cccnc3)no2)c(C)c1,1,9,-9,25,9.2*,19*,13*
Cc1ccc(-c2cc(-c3ccccc3Cl)[nH]n2)c(O)c1,-3,-24,24,nt,8.6*,4,11*
COc1ccc(-c2cc(C(=O)NCC3CCCO3)c3ccccc3n2)cc1 (stereo not given),1,-63,63,-12,2,nt,nt
Cc1cccc2nc(CSc3nnc4ccccn34)cn12,-1,20,-20,nt,8.4*,9.9*,12*
COc1cccc2sc(Nc3nnc(-c4cccs4)o3)nc12,0,21,-21,-6,15*,-2,14*
CN(C)CCNC(=S)Nc1ccc(-c2nc3ccccc3[nH]2)cc1,4,8,-8,5,8.3*,16*,5.9*
CCN(CC)C(=O)CC[C@@H]1CC[C@]2(CCCN(Cc3ccccn3)C2)O1,nt,nt,nt,nt,1,nt,nt
CCC(C)n1ncn(-c2ccc(N3CCN(c4ccc(O)cc4)CC3)cc2)c1=O (stereo not given),4,-21,21,nt,-4,nt,nt
CCSc1nc(N2CCOCC2)c2ccccc2n1,-7,0,0,-3,13*,3,1
COc1cccc(CNc2cnc3ccccc3c2)c1O,nt,6,-6,nt,0,nt,nt
CCOC(=O)c1cc2c(=O)n3ccccc3nc2n(C(C)C)c1=NC(=O)c1ccco1,14,-3,3,7,6,nt,nt
CCOC(=O)c1c(NC(=O)C(=O)N/N=C/c2ccccc2OC)sc2c1CCCCC2,5,-52,52,nt,-1,nt,nt
O=C(N/N=C/c1ccccn1)c1ccncc1,nt,-14,14,nt,0,nt,nt
COc1ccc(CC(=O)Nc2c3c(nn2-c2ccccc2C)CS(=O)C3)cc1 (stereo not given),6,9,-9,nt,8.7*,-2,0
O=[N+]([O-])c1ccc(/C=N/Nc2cc(Cl)nc(-c3ccccc3)n2)cc1,13,-6,6,16,2,nt,nt
N#C/C(=C\c1ccc(OCc2ccc(C(=O)O)cc2)cc1)C(=O)N1CCOCC1,2,35,-35,-1,10*,2,15*
CCOC(=O)[C@@]12CCCC3=C1N(CCC3)C(=O)[C@H]2CC(=O)N1CCCCC1,nt,nt,nt,nt,-3,nt,nt
CCOC(=O)[C@@]12CCCC3=C1N(CCC3)C(=O)[C@H]2CC(=O)N1CCN(C(=O)c2ccco2)CC1,nt,nt,nt,nt,1,nt,nt
C=C(c1ccc(OC)cc1)c1ccc(OC)cc1,1,0,0,nt,9.3*,2,2
O=C(C(=O)N1CCC(CNS(=O)(=O)c2ccccc2)CC1)c1cc2ccccc2o1,nt,nt,nt,nt,-4,nt,nt
CN1C(C(=O)NCc2ccc(OC(F)(F)F)cc2)CC2Cn3c(nc4ccccc43)C21 (stereo not given),0,-2,2,3,1,nt,nt
O=C(NC(C(=O)N1CCCC1C(=O)NC1CCCC1)c1ccccc1)c1cccs1 (stereo not given),nt,nt,nt,nt,-2,nt,nt
CCCCCC(=O)NC1CCCCN(C)C1=O (stereo not given),nt,nt,nt,nt,-3,nt,nt
O=[N+]([O-])c1ccc2[nH]c(=S)[nH]c2c1,0,7,-7,7,10*,11*,0
COc1ccc(NC(=S)NC(=O)c2ccc3c(c2)OCCO3)cc1,-1,-12,12,1,11*,1,11*
SMILES,Vif imaging,SR-BI DiI-HDL act,SR-BI HDL uptake,TAG inh,SMARCA2 activ,SMARCA2 conf,GAL4-VP16 Luc
CCOc1ccc(NC(=O)CSc2nc3ccccc3nc2N2CCCC2)cc1,nt,-1,1,24,0,nt,nt
O=C(CCl)Nc1ccc(S(=O)(=O)NC2=NCCCCC2)cc1,-5,9,-9,43,-2,nt,nt
O=C(NNC(=S)Nc1ccccc1)c1cccnc1,-7,10,-10,16,8.8*,-2,5.4*
COc1ccccc1OCCNC(=O)CNC(=O)c1ccc(C(C)(C)C)cc1,7,9,-9,4,2,nt,nt
CC(C)c1cccc(C(C)C)c1OC(=O)[C@H]1OC(C(C)(C)C)=C[C@@H]1c1ccccc1,3,26,-26,-41,0,nt,nt
O=C(CSc1nnnn1C1CCCC1)c1ccc2c(c1)OCCO2,2,0,0,nt,8.3*,4,5.4*
Cc1ccc(/C=N/NC(=O)c2ccccn2)o1,-11,52,-52,nt,11*,5,4
CCOc1ccc2nc(/N=C/c3c(C)[nH]n(-c4ccc(C)cc4)c3=O)sc2c1,-7,17,-17,nt,11*,2,6.5*
COc1cccc(-c2onc3ccc(C(C)=O)cc23)c1,-3,-22,22,nt,8.4*,6,2
O=C1S/C(=C\c2ccc(N3CCOCC3)o2)C(=O)N1Cc1c(F)cccc1Cl,8,-29,29,nt,-2,nt,nt
O=C(NCc1ccccc1)[C@H]1CCCN1C(=O)[C@H]1CCCN1C(=O)C1CCCCC1,nt,nt,nt,nt,-3,nt,nt
CC(C)CN1C(=O)C[C@@]2(C(=O)N(C)c3ccc(NC(=O)C(C)(C)C)cc32)C1c1ccccc1 (stereo not given in full),nt,nt,nt,nt,-4,nt,nt
COc1ccc(/C=N/NC(=O)c2ccn[nH]2)cc1COc1ccc(F)cc1,nt,-31,31,7,8.4*,3,1
CCC(=O)Nc1ccc(NC(=O)CSc2nnnn2-c2cccnc2)cc1C,16,6,-6,nt,9.7*,-2,1
CCCCCCCCN1C(=O)[C@@H](CC(=O)NCc2ccc(C)o2)C[C@@]2(C(=O)OC)C1=C[C@H](C1CCCC1)O[C@@H]2C,nt,nt,nt,nt,-3,nt,nt
Oc1csc(Cc2nc(-c3ccccc3F)cs2)n1,-1,-18,18,-4,10*,17*,7.0*
O=C(CSc1cccc[n+]1[O-])Nc1ccccc1Oc1ccccc1,-3,19,-19,71,8.4*,10*,2
COc1ccc(-c2csc3nc(C)n(-n4cccc4)c(=O)c23)cc1OC,-1,-30,30,nt,9.1*,-2,2
COC(=O)c1cc2c(c3c4cc(OC)ccc4n(S(=O)(=O)c4ccc(OC)cc4)c13)C(=O)N(Cc1ccc(C(F)(F)F)cc1)C2,nt,nt,nt,nt,0,nt,nt
O=C(NCCc1ccccc1)OCc1cn(-c2c(F)cccc2F)nn1,nt,nt,nt,nt,0,nt,nt

# Compound activity: PubChem, several laboratories
